Assay results from different studies.
Lines come from different studies, so protocols differ.
CDK7: Cyclin-dependent kinase 7 (CDK7, Homo sapiens, UniProt P50613)
CDK7 with cyclin H: Cyclin-dependent kinase 7, with cyclin H (CDK7, Homo sapiens, UniProt P50613)

Cc1nc(Cc2cccc(C(F)(F)F)c2)sc1-c1ccc(C(N)=O)nc1
remaining binding (CDK7; cell-free assay, competition with immobilised ligand; 1 µM): 90%

O=C(Nc1cnn(-c2csc(C(=O)NC3COC3)c2)c1)Nc1c(F)cccc1Cl
remaining activity (CDK7 with cyclin H; enzyme activity, inhibitor; 5 µM): 95.8%

CN1C(=N)N(C)/C(=C/c2c[nH]c3ccccc23)C1=O
inhibition (CDK7 with cyclin H; enzyme activity, inhibitor, ADP detection; 10 µM): 34.1%

Nc1ncnc2occ(-c3ccc(NC(=O)Nc4cc(C(F)(F)F)ccc4F)cc3)c12
remaining signal (CDK7; cell-free assay, inhibitor; 20 µM): 0.9%

COC(=O)[C@H]1[C@H]2C[C@@H]3c4[nH]c5cc(OC)ccc5c4CCN3C[C@H]2C[C@@H](OC(=O)c2cc(OC)c(OC)c(OC)c2)[C@@H]1OC
inhibition (CDK7 with cyclin H; enzyme activity, inhibitor, ADP detection; 10 µM): -37.8%

CCCCNc1ncc2c(-c3ccc(F)cc3)nn(C[C@H]3CC[C@H](N)CC3)c2n1
inhibition (CDK7; target engagement in cells, inhibitor, chemoproteomics; 20 mM): 31.5%

CC(C)(O)[C@H]1CC[C@H](Nc2ccc3ncc(-c4cccc(C(F)(F)F)c4)n3n2)CC1
remaining activity (CDK7 with cyclin H; enzyme activity, inhibitor; 1 µM): 96.6%

O=C1Nc2ccc(Cl)cc2C1=Cc1cc(Cl)c(O)c(Cl)c1
remaining signal (CDK7 with cyclin H; cell-free assay; 0.5 µM): 96.7%

CC(C)c1ccc(NC(=O)c2cccs2)c(-c2nc3ccccc3[nH]c2=O)c1
activity vs control (CDK7; enzyme activity, inhibitor; 1 µM): 85%

CCN(CC)CCNC(=O)c1c(C)[nH]c(/C=C2\C(=O)Nc3ccc(F)cc32)c1C
remaining signal (CDK7 with cyclin H; cell-free assay; 0.5 µM): 73.4%

CN(c1ccnc(CNc2nc(Nc3ccc4c(c3)CC(=O)N4)ncc2C(F)(F)F)n1)S(C)(=O)=O
remaining binding (CDK7; cell-free assay, competition with immobilised ligand; 1 µM): 3.5%

Cc1ccc(NC(=O)c2ccc(C)c(C(F)(F)F)c2)cc1C#Cc1nn(C2CCC(O)CC2)c2ncnc(N)c12 (stereo not drawn)
remaining signal (CDK7; cell-free assay; 10 µM): 103%

CC[C@]12CCCN3CCc4c(n(c5ccccc45)[C@@](O)(C(=O)OC)C1)[C@@H]32
inhibition (CDK7 with cyclin H; enzyme activity, inhibitor, ADP detection; 10 µM): -20.8%

CO[C@@H](C)c1c(Nc2ccc([C@@H](N(C)C(=O)C3CCS(=O)(=O)CC3)C(F)(F)F)cc2)cnc2cc(Cl)nn12
remaining binding (CDK7; cell-free assay, competition with immobilised ligand; 1 µM): 100%

CNC(=O)c1cc(Oc2ccc(NC(=O)Nc3ccc(Cl)c(C(F)(F)F)c3)cc2)ccn1
inhibition (CDK7 with cyclin H; enzyme activity, inhibitor; 10 µM): -36%

Cn1cc2c3ccccc3nc-2c2ccccc21
inhibition (CDK7 with cyclin H; enzyme activity, inhibitor, ADP detection; 10 µM): 38.3%

O=C(Nc1cnn(-c2csc(C(=O)NC3COC3)c2)c1)Nc1ccccc1Cl
remaining activity (CDK7 with cyclin H; enzyme activity, inhibitor; 5 µM): 99.7%

CC(C)(C)c1nc2c(s1)c1nc(N)ncc1c1ccc(NS(=O)(=O)c3c(F)cccc3F)c(F)c12
remaining activity (CDK7 with cyclin H; enzyme activity, inhibitor, radiometric; 1 µM): 123%

Oc1ccc(-c2nc(-c3ccncc3)c(-c3ccc(F)cc3)[nH]2)cc1
remaining signal (CDK7 with cyclin H; cell-free assay; 0.5 µM): 99.4%

COC(=O)C1=CO[C@@H](C)[C@H]2CN3CCc4c([nH]c5ccccc45)[C@@H]3C[C@H]12
inhibition (CDK7 with cyclin H; enzyme activity, inhibitor, ADP detection; 10 µM): -41.8%

C[C@H](c1ccnc(Nc2nc3ccc(-c4cc(N(C)C)ncn4)cc3[nH]2)c1)N1CCN(C(=O)CC(F)(F)F)CC1
remaining binding (CDK7; cell-free assay, competition with immobilised ligand; 0.1 µM): 93%

CCCCCC[C@@H](C)/C=C(C)/C=C/C(=O)N[C@H]1CC2(O[C@H]1O)[C@@H]1O[C@@H]1C(=O)[C@@H]1O[C@@H]12 (stereo partly drawn)
inhibition (CDK7 with cyclin H; enzyme activity, inhibitor, ADP detection; 10 µM): -18.5%

CS(=O)(=O)N1CCCC(NC(=O)[C@H](CCC2CCCCC2)NC(=O)c2ccc(CNc3ncnc4c3nnn4-c3ccccc3)cc2)C1 (stereo partly drawn)
remaining binding (CDK7; cell-free assay, competition with immobilised ligand; 0.1 µM): 100%

O=C1C[C@@H](c2ccc(O)c(O[C@@H]3O[C@H](CO)[C@@H](O)[C@H](O)[C@H]3O)c2)Oc2cc(O[C@@H]3O[C@H](CO)[C@@H](O)[C@H](O)[C@H]3O)ccc21
inhibition (CDK7 with cyclin H; enzyme activity, inhibitor, ADP detection; 10 µM): 36.6%

CNC(=O)Nc1ccc2c(c1)[C@@]1(CC2)OC(=O)N(CC(=O)N(Cc2ccc(F)cc2)[C@@H](C)C(F)(F)F)C1=O
remaining binding (CDK7; cell-free assay, competition with immobilised ligand; 1 µM): 76%

COc1cc2oc(-c3ccccc3)cc(=O)c2c(OC)c1OC
inhibition (CDK7 with cyclin H; enzyme activity, inhibitor, ADP detection; 10 µM): 22.4%

CCS(=O)(=O)c1cc2cc(C[C@@](O)(CC(C)(C)c3ccc(F)cc3C(N)=O)C(F)(F)F)[nH]c2cn1
remaining binding (CDK7; cell-free assay, competition with immobilised ligand; 1 µM): 99%

Cc1ccc(C(=O)Nc2ccc(CN3CCN(C)CC3)c(C(F)(F)F)c2)cc1C#Cc1cnc2cccnn12
remaining activity (CDK7; enzyme activity, inhibitor; 23.5 nM): 47%

Cc1cc(NC(=O)c2cccc(S(F)(F)(F)(F)F)c2)cc(-n2ccn3nc(-c4cccnc4)cc23)c1
remaining binding (CDK7; cell-free assay, competition with immobilised ligand; 1 µM): 100%

Cc1cnc(NC2CCOCC2)nc1-n1cnc(C(=O)NC(CN)c2cc(F)cc(Cl)c2)c1 (stereo not drawn)
remaining activity (CDK7; enzyme activity, inhibitor, radiometric; 1 µM): 16%
